These results are taken from article PMC6697428 (SLAS discovery : advancing life sciences R & D, 2018).

Read-outs that look alike come from different tables or passages of the source. Some results are limits rather than exact numbers.

Usually EC50 stands for the midpoint of the concentration-response curve.

Data set [1] deals with ISRE-bla THP-1 cells. The experiment in a line: ISRE-bla THP-1 FRET reporter assay for prolonged IFN-α induced ISRE activation. Type of data set: cell-based, human. (In a reporter assay the amount or activity of a reporter protein is the signal.)
Data set [2] relates to THP-1 cells. The experiment in a line: MTT cell viability assay. Type of data set: cell-based, human. The settings on record: for relative viability (MTT): 5 μM compound, overnight, relative to vehicle control (0.5% DMSO). Put shortly: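 THP-1 cells in 96-well plates were exposed to test compound at 5 μM for 18 h. MTT (0.5 mg/ml in assay media) was then added for 4–6 h. Cells were lysed overnight in 15% w/v SDS with 0.12% v/v 12N HCl. Absorbance was read at 570 nm against a 650 nm reference and expressed relative to vehicle (0.5% DMSO) wells.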

Data set [3] deals with STAT1 phosphorylation in THP-1 cells. The experiment in a line: Immunoblot of STAT1 phosphorylation after IFN-α. Type of data set: cell-based, human. The settings on record: 1 μM compound pre-treatment 12 h, then IFN-α. (In general: A western blot detects proteins with antibodies after separation by electrophoresis.)
For data set [4], the system named is murine bone marrow derived dendritic cells. Type of data set: cell-based, mouse. To be noted: 5 μM compound in presence of IFN-α, compared to IFN-α alone.
The subject of data set [5] is ISG15 in THP-1 cells. Briefly: Immunoblot of IFN-α induced ISG15 protein expression. Type of data set: cell-based, human. The settings on record: 24 h.
For data set [6], the system named is human THP-1 cells. The experiment in a line: q-PCR of ISG15 and ISG56 gene expression in THP-1 cells. The settings on record: 1 μM compound, 1000 U/mL IFN-α, 8 h, compared to vehicle. Type of data set: cell-based.

For `O=C(Cc1ccc(-c2ccc(OCCN3CCOCC3)cc2)cn1)NCc1ccccc1` [Compound 24, KX2–391], in data set [1] (no IFN-α, even at higher concentrations of the compounds), the “FRET ratio in the absence of exogenous interferon” value is on record as “no increase”. Besides, in data set [1] (read-out: relative EC50 (ISRE activity), with 100 U/mL IFN, 16 h), the EC50 was determined as 1640 nM. Further, the “relative viability (MTT)” value in data set [2] is “without significant toxicity”. In addition, the “% relative viability, dose response cytotoxicity” value in data set [2] (absence of IFN-α, dose response starting with 50 μM) is greater than 75%. In addition, in data set [3] (30 minutes), the “level of p-STAT1 after 30 minutes” value is given as “elevated”. For the same molecule, in data set [3] (6 h), the “level of p-STAT1 at 6 h post stimulation” value is listed as “minimal residual effect”. Further, the “mRNA expression of Isg56, Isg15, Ifi2712a, Irf7, Ifi16” value in data set [4] is “significantly increased”; in data set [4] (listed as KX2–391), “increased”. Besides, the “levels of IFN-α induced ISG15 protein” value in data set [5] (1 μM compound with IFN-α) is given as “increased”. Moreover, the “amounts of ISG15 protein without IFN-α” value in data set [5] (compound alone) is “did not increase”. Moreover, in data set [6], the “increase in gene expression for both ISG15 and ISG56” value is given as roughly 2 fold.
On to `O=C(/C=C/c1cccc(S(=O)(=O)Nc2ccccc2)c1)NO` [Compound 26, belinostat], for which the “relative viability (MTT)” value in data set [2] (5 µM) is “toxic”; in data set [2] (listed as Belinostat, 5 µM) it was “relatively toxic”.
